Hits are enriched below; roughly 0.99% of the tested compounds scored in any of these assays.
GSK3B inh – human GSK3beta kinase inhibitors, primary screen, biochemical, cell-free homogeneous, HTS. Glycogen synthase kinase-3 beta (Homo sapiens), P49841. GST-GSK3beta kinase, ADP-Glo luminescence, 60 min; stronger effect = lower value. activity score (negative = inhibition), % at 10 µM. 300,000 tested, 0.038% active. AID 2097, 2009;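 active = more than half of replicate wells score below -50%, meaning over 50% inhibition versus plate controls; inconclusive = some replicates but at most half score below -50%; inactive = no replicate scores below -50%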;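 also: 0% = median DMSO wells and -100% = median GW8510 positive control wells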
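Test system: GST-tagged human GSK3beta kinase, cell-free; evaluation: activity score scaled between in-plate DMSO and GW8510 controls; measured by: ADP-Glo luminescence; incubation: 60 min reaction, RT; benchmarks: DMSO and 20 µM GW8510; reagent: peptide substrate plus 25 µM ATP (final); medium: Tris/MgCl2 kinase buffer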
STK33 inh – inhibitors of purified STK33 kinase, primary screen, biochemical, ADP-Glo luminescence, homogeneous, cell-free; Serine/threonine-protein kinase 33 (Homo sapiens), Q9BYT3; MBP phosphorylation; inhibition, % at 10 µM; 320,000 tested, 0.073% active; AID 2661, 2010;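 active = inhibition at or above 25%, using the most active replicate where run in duplicate; inactive = inhibition below 25%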
Rce1 inh – yeast Rce1p protease inhibitors, primary screen, biochemical, fluorescence, cell-free homogeneous; 290,000 tested, 0.27% active; yeast membranes, quenched prenylated peptide cleavage fluorescence; CAAX prenyl protease 2 (Saccharomyces cerevisiae (strain ATCC 204508 / S288c)), Q03530; calls only;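 active = fall in fluorescence gain of 50% or more versus controls, with final raw signal at or below 3038400; inconclusive = same 50% fall but final raw signal above 3038400; inactive = fall in fluorescence gain under 50%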;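 also: plate controls were neutral control wells for no effect and wells lacking membranes for full effect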
GSK3 alpha inh – blockers of GSK3A enzyme activity – biochemical, luminescence, cell-free homogeneous, HTS, primary screen. inhibition, % at 10 µM. Glycogen synthase kinase-3 alpha (Homo sapiens), P49840. GSK-3 alpha kinase, ADP-Glo luminescence, 60 min. 320,000 tested, 0.1% active;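 active = more than half of replicates show inhibition above 20%; inconclusive = some but at most half of replicates above 20% inhibition; inactive = no replicate shows inhibition above 20%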;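 also: GST-tagged GSK-3 alpha with peptide substrate and 25 µM ATP; 0% = DMSO neutral wells and 100% = GW8510 positive control wells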
Target sequence (P49840 whole entry, looked up): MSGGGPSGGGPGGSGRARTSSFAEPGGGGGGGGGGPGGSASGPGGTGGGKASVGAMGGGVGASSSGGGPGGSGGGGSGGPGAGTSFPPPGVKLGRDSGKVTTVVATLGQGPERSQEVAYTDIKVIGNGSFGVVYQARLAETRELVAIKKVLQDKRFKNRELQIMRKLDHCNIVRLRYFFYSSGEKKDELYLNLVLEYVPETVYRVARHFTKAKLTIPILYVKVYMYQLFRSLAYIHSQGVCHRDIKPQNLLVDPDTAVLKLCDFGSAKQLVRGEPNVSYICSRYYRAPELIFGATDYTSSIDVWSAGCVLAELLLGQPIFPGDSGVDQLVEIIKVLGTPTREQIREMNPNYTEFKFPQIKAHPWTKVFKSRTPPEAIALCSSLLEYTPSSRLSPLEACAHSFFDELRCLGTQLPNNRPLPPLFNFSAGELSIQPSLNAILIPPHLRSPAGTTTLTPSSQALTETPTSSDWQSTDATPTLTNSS
DYRK1A inh – rat Dyrk1A kinase inhibitors, primary screen, biochemical, single point, plate reader; Dual specificity tyrosine-phosphorylation-regulated kinase 1A (Rattus norvegicus), Q63470; ADP-Glo luminescence, NFATc1 peptide; inhibition, % at 12.5 µM; 310,000 tested, 0.43% active; in the data active = inhibition above about 50%;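 also: plate controls were vehicle with enzyme for no effect and no enzyme for full effect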
AI-2 QS modul – Vibrio harveyi AI-2 quorum sensing modulators, primary screen, JMH597 strain, luminescence/OD600 ratio; 300,000 tested, 0.4% active; activity change, % at 7.5 µM; Vibrio harveyi JMH597 AI-2 luminescence/OD600 ratio, 9 h; stronger effect = lower value; strain lacks LuxN and CqsS sensors; 0 = neutral-control median; in the data active = activity change below about -75%, passing the limit was not always enough; inconclusive = no clear call, values can overlap the other calls;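 also: luminescence divided by OD600 gain over 9 h not by final OD600 alone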
The depositor's hits bear a star; i = inactive; ? = inconclusive; · = not tested or not shown; + = active, no number.

SMILES | GSK3B inh | STK33 inh | Rce1 inh | GSK3 alpha inh | DYRK1A inh | AI-2 QS modul
Cc1nnc2c3ccccc3c(-c3ccc(O)cc3)nn12 | 2 | 0 | i | · | -2 | 11
O=C(N/N=C/c1c[nH]c2ccccc12)c1sc2ccccc2c1Cl | 3 | -2 | i | -1 | 18 | 19
CCC(C(=O)Nc1ccncc1)c1ccccc1 (stereo not drawn) | 2 | 0 | i | 0 | · | 8
COC(=O)Nc1nnc(Cc2ccccc2)s1 | -23 | 26* | i | 0 | 4 | 21
CCn1cc(C(=O)NCCN(C)C)c(=O)c2cc(F)c(N3CCN(C)CC3)cc21 | -3 | 0 | + | -3 | 10 | 10
C#CCOCCOCCOCCNc1nc(N2CCN(C(=O)CCCCCCCCCCNC(=O)[C@H]([C@@H](C)CC)n3cc(CCCCN=C(N)N)nn3)CC2)nc(N2CCN(C(=O)CCCCCCCCCCNC(=O)[C@H]([C@@H](C)CC)n3cc(CCCCN=C(N)N)nn3)CC2)n1 | · | 31* | · | 7 | · | ·
CCOc1ccc(NC(=O)Cn2c(=O)n(CCCC(=O)NC3CCN(Cc4ccccc4)CC3)c(=O)c3ccccc32)cc1 | 2 | -1 | i | -1 | 1 | 7
O=S(=O)(Nc1ccc(C(F)(F)F)cc1)c1cccs1 | 6 | -2 | i | 0 | -7 | -85*
CC1CCCC(NC(=O)/C=C/c2c(F)cccc2Cl)C1C (stereo not drawn) | -3 | -1 | i | -2 | 0 | 20
CC(=O)c1cc2ccc(O)cc2oc1=O | 0 | 0 | i | 7 | 20 | 16
COc1cc(OC)c(OC)cc1CN1CCN(Cc2ccco2)CC1 | -3 | -2 | i | -2 | 5 | 11
Cc1cc(C)nc(N2CCCC(C(=O)Nc3cccc(Cl)c3)C2)n1 (stereo not drawn) | -1 | 0 | i | -18 | -2 | 12
O=C(Nc1nc(-c2cccs2)cs1)c1ccco1 | 0 | -4 | i | -2 | 8 | 7
Oc1ccccc1Oc1c(F)c(F)nc(N2CCCC2)c1F | 2 | 0 | i | 1 | 6 | -94*
CC1=Nc2cc(C(=O)NCc3ccco3)ccc2Sc2ccc(C)cc21 | -9 | -2 | i | -7 | -2 | -98*
COc1ccc(C(=O)NNS(=O)(=O)c2ccccc2)cc1OC | -3 | 5 | i | 8 | 3 | 19
CN(C)Cc1c(C(=O)N/N=C/c2ccncc2)nnn1-c1nonc1N | -29 | 0 | i | 64* | 12 | 21
Cn1c(=O)c(C(=O)NCCO)c(O)c2ccccc21 | 2 | 1 | + | -1 | 6 | 12
O=C(N/N=C/c1cc(Cl)cc(Cl)c1O)c1ccncc1 | 0 | 1 | i | 15 | -1 | -85*
CC(C)NCC(O)COCCOc1ccc(C(C)(C)C)cc1 (stereo not drawn) | 1 | -1 | i | -1 | -4 | 36
Cn1c(C(=O)NCc2ccccn2)cc2c(=O)n(C)c3ccccc3c21 | -4 | 2 | i | · | 19 | 25
COc1ccccc1NC(=O)CSc1nccn1Cc1ccccc1 | -3 | -2 | i | 1 | -3 | -7
Cc1cc(C)n2cc(CSCC(=O)O)nc2n1 | -1 | 0 | + | 0 | 2 | 8
C[C@H](OC(=O)NCc1ccc(C(F)(F)F)cc1)[C@@H]1O[C@@]2(C)CCC[C@@H]1O2 | · | 0 | · | 0 | 16 | ·
Cn1c(CCNS(=O)(=O)c2ccccc2)nnc1SCc1cccnc1 | -2 | 0 | + | 0 | 5 | 8
CCN(CC)CCNC(=O)CSc1c2c(nc3cc(Cl)ccc13)CCCC2 | -4 | 4 | + | 1 | 19 | 15

Bioassay records deposited in PubChem by Broad Institute.
